Laboratory results as given in ChEMBL document CHEMBL6074625, “Thiazolidine-2,4-dione hybrids as dual alpha-amylase and alpha-glucosidase inhibitors: design, synthesis, in vitro and in vivo anti-diabetic evaluation” (RSC Med Chem, 2024).
The source made the active and inactive calls. No cut-off for these calls is given here.

Assays:
[1] = Inhibition of porcine pancreatic alpha-amylase using starch as substrate preincubated for 10 min followed by substrate addition and measured after 20 min by absorbance based analysis; set-up: species or system Sus scrofa
Procedure, shortened: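 Porcine α-amylase (1 U mL⁻¹) pre-incubated with compound 10 min at 25 °C in phosphate buffer pH 6.8. 1% starch added, then 15 min at 37.5 ± 2 °C. Quenched with DNS reagent, heated 70 °C 20 min, diluted with buffer, A540 read, in triplicate. Final concentrations 100–1 μM from DMSO dilutions; IC50 from a linear fit of % inhibition at y = 50.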

Rattus norvegicus [2] = organism: Rattus norvegicus; assay: Anti-diabetic activity against STZ-induced diabetic Wistar rat model assessed as increase increase in number of neutrophils level; assay type: functional, organism-based
Procedure, shortened: (§1)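 STZ-diabetic Wistar rats in six groups (normal, vehicle 0.5% CMC oral, STZ, STZ + test compounds, STZ + pioglitazone); oral treatment started day 14 after STZ on day 1. Markers measured in serum, pancreatic homogenate or whole blood, as named in each line. Groups compared by one-way ANOVA.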

Rattus norvegicus [3] = assay: Antidiabetic activity against streptozotocin-induced Wistar rat assessed as change in uric acid level at 10 mg/kg, po administered for 21 days measured on day 35; assay type: functional, organism-based; details: time 35.0 day; procedure, shortened: as §1
Rattus norvegicus [4] = assay: Anti-diabetic activity against in streptozotocin-induced diabetic Wistar rat model assessed as reduction in blood glucose level at 10 mg/kg, po administered for 21 days measured on day 35 by tail puncture method; assay type: functional, organism-based; details: time 35.0 day
Procedure, shortened: (§2)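 STZ given on day 1; oral treatment started day 14, with vehicle 0.5% CMC in controls. Six groups: normal, vehicle, STZ, STZ + two test compounds, STZ + pioglitazone. Blood glucose (tail puncture, glucometer) and body weight recorded on days 1, 4, 14 and 35. One-way ANOVA.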

PANC-1 [5] = assay: Inhibition of high glucose induced alpha-amylase expressed in human PANC-1 cells assessed as decrease alpha-glucosidase level by measuring minimum fractional index incubated for 23 hrs and measured after 24 hrs by flow cytometric analysis; assay type: functional, cell-based
Rattus norvegicus [6] = assay: Antidiabetic activity against streptozotocin-induced Wistar rat assessed as increase in serum SGPT level at 10 mg/kg, po administered for 21 days measured on day 35; assay type: functional, organism-based; details: time 35.0 day; procedure, shortened: as §1
Rattus norvegicus [7] = organism: Rattus norvegicus; assay: (§3) Anti-diabetic activity in high glucose induced alpha-amylase expression in fasted STZ-induced diabetic Wistar rat model assessed as alpha-glucosidase level in pancreas by measuring minimum fractional index incubated for 23 hrs and measured after 24 hrs by flow cytometric analysis (reference value: 3063 + 149.2); assay type: functional
PANC-1 [8] = assay: Cytotoxicity against human PANC-1 cells assessed as inhibition of cell viability at upto 100 uM incubated for 24 hrs by MTT assay; assay type: toxicity, cell-based; details: panc-1, 24 h
Procedure, shortened: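 PANC-1 cells seeded at 9 × 10³ per well, triplicate, 24 h at 37 °C, 5% CO₂. Treated with 5, 10, 20, 40, 60, 80 and 100 μM for another day. MTT (5 mg mL⁻¹ stock) 3 h at 37 °C, plates centrifuged, formazan dissolved in DMSO 30 min dark, A570. Viability compared by one-way ANOVA with Tukey test.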

Rattus norvegicus [9] = assay: Antidiabetic activity against STZ-induced oxidative stress in Wistar rats model assessed as reduction malondialdehyde level in pancreatic tissue at 10 mg/kg, po administered for 21 days measured on day 35; assay type: functional, organism-based; details: time 35.0 day; procedure, shortened: as §1
Rattus norvegicus [10] = organism: Rattus norvegicus; assay: Anti-diabetic activity against STZ-induced diabetic Wistar rat model assessed as increase increase in number of monocytes level; assay type: functional, organism-based; procedure, shortened: as §1
Rattus norvegicus [11] = organism: Rattus norvegicus; assay: Anti-diabetic activity against STZ-induced diabetic Wistar rat model assessed as increase increase in number of eosinophils level; assay type: functional, organism-based; procedure, shortened: as §1
Rattus norvegicus [12] = organism: Rattus norvegicus; assay: Anti-diabetic activity against STZ-induced diabetic Wistar rat model assessed as increase increase in number of haemoglobin level; assay type: functional, organism-based; procedure, shortened: as §1
Rattus norvegicus [13] = organism: Rattus norvegicus; assay: Anti-diabetic activity against STZ-induced diabetic Wistar rat model assessed as increase increase in number of lymphocytes level; assay type: functional, organism-based; procedure, shortened: as §1
Rattus norvegicus [14] = organism: Rattus norvegicus; assay: Anti-inflammatory activity in STZ-induced diabetic Wistar rat model assessed as decrease in IL-1beta level in blood by ELISA method
PANC-1 [15] = assay: Antioxidant activity in human PANC-1 cells assessed as decrease in high glucose induced ROS production by measuring minimum fractional index at 5 uM incubated for 24 hrs by DCFDA-staining based flow cytometry analysis; assay type: functional
Procedure, shortened: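 PANC-1 cells (1 × 10⁵/well) grown 24 h at 37 °C, 5% CO₂, then pre-treated 1 h with 5 μM compound. Exposed to glucose (stated 10 μM) for 23 h. Stained with 10 μM DCFH-DA for 30 min at 37 °C, rinsed, and ROS read by flow cytometry as DCFDA/FITC mean fluorescence intensity.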

Rattus norvegicus [16] = assay: Antidiabetic activity against streptozotocin-induced Wistar rat assessed as increase in serum amylase level at 10 mg/kg, po administered for 21 days measured on day 35 by ELISA analysis; assay type: functional, organism-based; details: time 35.0 day; procedure, shortened: as §1
INS1 = assay: Cytotoxicity against rat INS1 cells assessed as inhibition of cell viability at upto 100 uM incubated for 24 hrs by MTT assay; assay type: toxicity, cell-based; details: ins1, 24 h
Procedure, shortened: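 INS-1 MTT run as for PANC-1: 20 × 10³ cells per well in triplicate, 24 h at 37 °C/5% CO₂, then 5–100 μM (7 levels) for another day. MTT (5 mg mL⁻¹ stock) 3 h, centrifugation, DMSO solubilisation 30 min in dark, absorbance at 570 nm.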

Rattus norvegicus [17] = assay: Antidiabetic activity against streptozotocin-induced Wistar rat assessed as increase BUN level in serum at 10 mg/kg, po administered for 21 days measured on day 35; assay type: functional, organism-based; details: time 35.0 day; procedure, shortened: as §1
Rattus norvegicus [18] = organism: Rattus norvegicus; assay: as §3, with “alpha-amylase” for “alpha-glucosidase”, “2590” for “3063”, “199.74)” for “149.2)”; assay type: functional
Rattus norvegicus [19] = assay: Antidiabetic activity against STZ-induced oxidative stress in Wistar rats model assessed as increase GSH serum level at 10 mg/kg, po administered for 21 days measured on day 35 by absorbance based UV-spectroscopic analysis; assay type: functional, organism-based; details: time 35.0 day; procedure, shortened: as §1
Rattus norvegicus [20] = organism: Rattus norvegicus; assay: Anti-diabetic activity against STZ-induced diabetic Wistar rat model assessed as increase increase in number of white blood cell count level; assay type: functional, organism-based; procedure, shortened: as §1
Rattus norvegicus [21] = assay: Anti-diabetic activity against in streptozotocin-induced diabetic Wistar rat model assessed as reduction in blood glucose level at 10 mg/kg, po administered as single dose and measured upto 120 min by oral glucose tolerance test; assay type: functional, organism-based
Procedure, shortened: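 Wistar rats fasted 16 h, given a single oral 10 mg kg⁻¹ dose, then oral glucose 2 g kg⁻¹ immediately. Blood glucose taken by tail puncture with a glucometer at 0, 15, 30, 60, 90 and 120 min. Groups compared by ANOVA.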

Rattus norvegicus [22] = assay: Antidiabetic activity against streptozotocin-induced Wistar rat assessed as decrease in total cholesterol at 10 mg/kg, po administered for 21 days measured on day 35; assay type: functional, organism-based; details: time 35.0 day; procedure, shortened: as §1
Rattus norvegicus [23] = organism: Rattus norvegicus; assay: Anti-diabetic activity against STZ-induced diabetic Wistar rat model assessed as increase increase in number of total red blood cell count level; assay type: functional, organism-based; procedure, shortened: as §1
PANC-1 [24] = assay: Anti-diabetic activity against high glucose induced human PANC-1 cells assessed as decrease in glucose induced alpha-amylase expression by measuring by measuring minimum fractional index at 5 uM incubated for 23 hrs and measured after 24 hrs by flow cytometric analysis (reference value: 2887 +/- 95.87); assay type: functional
Rattus norvegicus [25] = assay: Antidiabetic activity against streptozotocin-induced Wistar rat assessed as increase in serum SGOT level at 10 mg/kg, po administered for 21 days measured on day 35; assay type: functional, organism-based; details: time 35.0 day; procedure, shortened: as §1
[26] = Toxicity against STZ-induced diabetic Wistar rat model assessed as body weight loss at 10 mg/kg, po measured on day 14; assay type: organism-based; details: in vivo, 336 h, time 14 day; procedure, shortened: as §2

IC50 [1] [µM] | Structure (SMILES) | Activity (Rattus norvegicus [2]) | Activity (Rattus norvegicus [3]) | Activity (Rattus norvegicus [4]) | Activity (PANC-1 [5]) | Activity (Rattus norvegicus [6]) | Activity index (Rattus norvegicus [7]) | Activity (PANC-1 [8]) | Activity (Rattus norvegicus [9]) | Activity (Rattus norvegicus [10]) | Activity (Rattus norvegicus [11]) | Activity (Rattus norvegicus [12]) | Activity (Rattus norvegicus [13]) | Activity (Rattus norvegicus [14]) | Activity_index (PANC-1 [15]) | Activity (Rattus norvegicus [16]) | Activity (INS1) | Activity (Rattus norvegicus [17]) | Activity index (Rattus norvegicus [18]) | Activity (Rattus norvegicus [19]) | also measured
9.2 | C#CCOc1ccc(/C=C2\SC(=O)N(Cc3cccc([N+](=O)[O-])c3)C2=O)cc1OCC | Active | Active | Active | Dose-dependent-effect | Active | 2540 | Non-toxic | Active | Active | Active | Active | Active | Active | 85.2 | inactive | Non-toxic | Active | 2250 | Active | Activity (Rattus norvegicus [20]): Active; Activity (Rattus norvegicus [21]): Active; Activity (Rattus norvegicus [22]): Active; Activity (Rattus norvegicus [23]): Active; Activity_index (PANC-1 [24]): 109; Activity (Rattus norvegicus [25]): Active; Activity [26]: Toxic
17.1 | C=CCOc1ccc(/C=C2\SC(=O)N(Cc3cccc([N+](=O)[O-])c3)C2=O)cc1OCC | Active | Active | Active | Dose-dependent-effect | Active | 132 | Non-toxic | Active | Active | Active | Active | Active | Active | 97.6 | inactive | Non-toxic | Active | 676 | Active | Activity (Rattus norvegicus [20]): Active; Activity (Rattus norvegicus [21]): Active; Activity (Rattus norvegicus [22]): Active; Activity (Rattus norvegicus [23]): Active; Activity_index (PANC-1 [24]): 797; Activity (Rattus norvegicus [25]): Active; Activity [26]: Toxic
